Reference: ChEMBL document CHEMBL1141135, “A positron emission tomography radioligand for the in vivo labeling of metabotropic glutamate 1 receptor: (3-ethyl-2-[11C]methyl-6-quinolinyl)(cis- 4-methoxycyclohexyl)methanone” (J Med Chem, 2005)

Assays:
[1] = target: Metabotropic glutamate receptor 5 (Rattus norvegicus, UniProt P31424); experiment: In vitro affinity for cloned rat metabotropic glutamate 5 receptors stably expressed on CHO cells determined in radioligand binding assay; type: cell-based
[2] = target: Metabotropic glutamate receptor 1 (Rattus norvegicus, UniProt P23385); experiment: In vitro affinity for cloned rat metabotropic glutamate 1 receptors stably expressed on CHO cells determined using [3H]-R214127 as radioligand; type: cell-based
[3] = Uptake in rat striatum 60 minutes after administration of the radiolabeled [11C]-compound; type: ADME, tissue-based; details: in vivo, 1 h
How it was run: (§1)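 Male Sprague-Dawley rats received the [11C] radioligand iv and were sacrificed at 10, 30 or 60 min. Brain regions were dissected and radioactivity counted. Uptake is expressed as %ID/g, mean ± SD, n = 3 animals per group.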

[4] = Uptake in rat cerebellum 10 minutes after administration of the radiolabeled [11C]-compound; type: ADME, tissue-based; details: in vivo; how it was run: as §1
[5] = Uptake in rat cerebellum 30 minutes after administration of the radiolabeled [11C]-compound; type: ADME, tissue-based; details: in vivo, 0.5 h; how it was run: as §1
[6] = Uptake in rat cerebellum 60 minutes after administration of the radiolabeled [11C]-compound; type: ADME, tissue-based; details: in vivo, 1 h; how it was run: as §1
[7] = Uptake in rat hippocampus 10 minutes after administration of the radiolabeled [11C]-compound; type: ADME, tissue-based; details: in vivo; how it was run: as §1
[8] = Uptake in rat hippocampus 30 minutes after administration of the radiolabeled [11C]-compound; type: ADME, tissue-based; details: in vivo, 0.5 h; how it was run: as §1
[9] = Uptake in rat hippocampus 60 minutes after administration of the radiolabeled [11C]-compound; type: ADME, tissue-based; details: in vivo, 1 h; how it was run: as §1
[10] = Uptake in rat frontal cortex 10 minutes after administration of the radiolabeled [11C]-compound; type: ADME, tissue-based; details: in vivo; how it was run: as §1
[11] = Uptake in rat frontal cortex 30 minutes after administration of the radiolabeled [11C]-compound; type: ADME, tissue-based; details: in vivo, 0.5 h; how it was run: as §1
[12] = Uptake in rat frontal cortex 60 minutes after administration of the radiolabeled [11C]-compound; type: ADME, tissue-based; details: in vivo, 1 h; how it was run: as §1
[13] = Uptake in rat blood 10 minutes after administration of the radiolabeled [11C]-compound; type: ADME, tissue-based
[14] = Uptake in rat blood 30 minutes after administration of the radiolabeled [11C]-compound; type: ADME, tissue-based; details: 0.5 h
[15] = Uptake in rat blood 60 minutes after administration of the radiolabeled [11C]-compound; type: ADME, tissue-based; details: 1 h
[16] = Uptake in rat medulla 10 minutes after administration of the radiolabeled [11C]-compound; type: ADME, tissue-based, Medulla of organ; details: in vivo; how it was run: as §1
[17] = Uptake in rat medulla 30 minutes after administration of the radiolabeled [11C]-compound; type: ADME, tissue-based, Medulla of organ; details: in vivo, 0.5 h; how it was run: as §1
[18] = Uptake in rat medulla 60 minutes after administration of the radiolabeled [11C]-compound; type: ADME, tissue-based, Medulla of organ; details: in vivo, 1 h; how it was run: as §1
[19] = Uptake in rat striatum 10 minutes after administration of the radiolabeled [11C]-compound; type: ADME, tissue-based; details: in vivo; how it was run: as §1
[20] = Uptake in rat striatum 30 minutes after administration of the radiolabeled [11C]-compound; type: ADME, tissue-based; details: in vivo, 0.5 h; how it was run: as §1

Sequence of Metabotropic glutamate receptor 5 (P31424 whole entry): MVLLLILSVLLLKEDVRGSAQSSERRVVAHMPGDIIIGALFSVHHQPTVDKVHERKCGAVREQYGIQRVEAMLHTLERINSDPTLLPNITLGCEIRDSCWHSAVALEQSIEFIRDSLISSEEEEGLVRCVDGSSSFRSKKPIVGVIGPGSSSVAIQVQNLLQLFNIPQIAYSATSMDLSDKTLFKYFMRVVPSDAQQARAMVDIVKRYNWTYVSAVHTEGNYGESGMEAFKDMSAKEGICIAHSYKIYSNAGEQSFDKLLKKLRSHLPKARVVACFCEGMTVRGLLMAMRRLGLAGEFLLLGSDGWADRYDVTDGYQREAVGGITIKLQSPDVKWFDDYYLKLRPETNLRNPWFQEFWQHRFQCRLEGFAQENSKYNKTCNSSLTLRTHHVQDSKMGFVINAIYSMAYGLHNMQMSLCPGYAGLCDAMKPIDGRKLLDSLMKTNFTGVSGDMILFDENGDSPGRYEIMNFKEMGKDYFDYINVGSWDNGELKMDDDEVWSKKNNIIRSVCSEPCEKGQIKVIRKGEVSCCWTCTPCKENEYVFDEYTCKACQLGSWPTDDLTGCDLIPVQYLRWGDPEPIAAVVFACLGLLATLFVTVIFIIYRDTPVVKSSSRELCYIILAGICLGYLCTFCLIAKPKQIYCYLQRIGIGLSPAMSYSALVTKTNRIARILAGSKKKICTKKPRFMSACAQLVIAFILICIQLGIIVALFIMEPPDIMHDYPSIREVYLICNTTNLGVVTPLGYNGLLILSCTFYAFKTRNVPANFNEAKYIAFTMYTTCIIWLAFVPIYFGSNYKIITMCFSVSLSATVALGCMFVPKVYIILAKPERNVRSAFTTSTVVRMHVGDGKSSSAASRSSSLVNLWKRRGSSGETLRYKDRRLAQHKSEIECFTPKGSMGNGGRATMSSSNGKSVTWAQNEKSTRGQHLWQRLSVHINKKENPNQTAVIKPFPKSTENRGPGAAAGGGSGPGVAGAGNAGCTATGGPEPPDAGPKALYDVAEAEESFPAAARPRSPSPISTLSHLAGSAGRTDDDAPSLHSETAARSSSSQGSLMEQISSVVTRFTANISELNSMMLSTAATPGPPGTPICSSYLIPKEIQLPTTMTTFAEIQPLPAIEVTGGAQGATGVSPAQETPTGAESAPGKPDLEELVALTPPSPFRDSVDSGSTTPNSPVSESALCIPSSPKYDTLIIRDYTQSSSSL
Sequence of Metabotropic glutamate receptor 1 (P23385 whole entry): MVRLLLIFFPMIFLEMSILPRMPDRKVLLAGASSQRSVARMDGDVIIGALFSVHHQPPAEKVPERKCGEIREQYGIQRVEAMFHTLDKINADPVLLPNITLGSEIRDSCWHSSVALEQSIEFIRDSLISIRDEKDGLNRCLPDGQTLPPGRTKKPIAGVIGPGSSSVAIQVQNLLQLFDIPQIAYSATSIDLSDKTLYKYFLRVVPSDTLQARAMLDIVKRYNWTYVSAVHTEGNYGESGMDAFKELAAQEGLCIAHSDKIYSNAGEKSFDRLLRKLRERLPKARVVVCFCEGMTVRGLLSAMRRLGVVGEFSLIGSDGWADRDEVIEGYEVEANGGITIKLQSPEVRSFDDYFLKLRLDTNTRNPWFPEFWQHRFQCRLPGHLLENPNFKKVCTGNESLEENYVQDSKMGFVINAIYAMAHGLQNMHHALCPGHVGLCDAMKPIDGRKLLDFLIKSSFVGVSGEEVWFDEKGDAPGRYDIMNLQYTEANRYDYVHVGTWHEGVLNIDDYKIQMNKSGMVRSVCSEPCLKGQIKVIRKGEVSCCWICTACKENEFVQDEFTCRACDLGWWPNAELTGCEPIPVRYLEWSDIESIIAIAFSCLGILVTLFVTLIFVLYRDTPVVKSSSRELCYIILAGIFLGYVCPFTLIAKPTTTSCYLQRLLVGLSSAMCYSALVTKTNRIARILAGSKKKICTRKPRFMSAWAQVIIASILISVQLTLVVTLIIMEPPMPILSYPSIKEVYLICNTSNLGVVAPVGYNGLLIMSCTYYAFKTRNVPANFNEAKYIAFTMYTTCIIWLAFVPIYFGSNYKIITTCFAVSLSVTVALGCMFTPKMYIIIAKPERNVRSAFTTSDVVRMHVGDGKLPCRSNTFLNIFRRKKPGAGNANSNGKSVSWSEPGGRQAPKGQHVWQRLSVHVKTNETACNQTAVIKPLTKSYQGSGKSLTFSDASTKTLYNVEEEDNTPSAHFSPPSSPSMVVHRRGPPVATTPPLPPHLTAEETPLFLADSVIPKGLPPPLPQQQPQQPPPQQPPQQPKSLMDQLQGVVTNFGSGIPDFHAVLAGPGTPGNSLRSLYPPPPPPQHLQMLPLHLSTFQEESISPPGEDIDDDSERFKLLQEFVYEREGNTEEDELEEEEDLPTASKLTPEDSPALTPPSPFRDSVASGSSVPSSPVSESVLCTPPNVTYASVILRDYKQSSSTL

## CCc1cc2cc(C(=O)[C@H]3CC[C@@H](OC)CC3)ccc2nc1C
[1]
  Ki: 2.37 µM
[2]
  Ki: 0.00087 µM
[3]
  ID/g: 0.1%
[4]
  ID/g: 1.24%
[5]
  ID/g: 0.61%
[6]
  ID/g: 0.27%
[7]
  ID/g: 0.58%
[8]
  ID/g: 0.17%
[9]
  ID/g: 0.1%
[10]
  ID/g: 0.52%
[11]
  ID/g: 0.13%
[12]
  ID/g: 0.07%
[13]
  ID/g: 0.42%
[14]
  ID/g: 0.26%
[15]
  ID/g: 0.2%
[16]
  ID/g: 0.47%
[17]
  ID/g: 0.13%
[18]
  ID/g: 0.07%
[19]
  ID/g: 0.73%
[20]
  ID/g: 0.17%
